The values that follow come from ChEMBL document CHEMBL5055648, “Design, synthesis, and biological evaluation of novel Bcr-AblT315I inhibitors incorporating amino acids as flexible linker” (Bioorg Med Chem, 2021).

The subject of data set [1] is K-562R. In words: Antiproliferative activity against T315I mutant expressing human K-562R cells assessed as inhibition of cell proliferation incubated for 48 hrs by MTT assay. In kind it is functional, cell-based. The essentials:
(§1)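 MTT growth assay. K562 and K562R (T315I) cells grown in RPMI 1640 with 10% FBS. Hek293 and EA.hy926 cells grown in DMEM with 10% FBS. About 2.5 × 10^3 exponential-phase cells per well, preincubated 12 h at 37 °C in 5% CO2. Serially diluted compounds added for 48 h, then MTT at 0.5 mg/mL final for 4 h. Formazan dissolved in DMSO, A490 read, IC50 calculated from inhibition ratios.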
(Formazan colour is commonly taken as a measure of viable cells.)

In data set [2] the target is Bcr/Abl fusion protein (Homo sapiens, UniProt P00519). Description: Inhibition of wild type Bcr-Abl (unknown origin) incubated for 1 hr in presence of ATP by ADP-Glo kinase assay. It is filed as protein assay.
Data set [3] addresses Bcr/Abl fusion protein (Homo sapiens, UniProt P00519, T315I). Description: Inhibition of wild type Bcr-Abl T315I mutant (unknown origin) incubated for 1 hr in presence of ATP by ADP-Glo kinase assay. In kind it is protein assay. On the technique in general: ADP-Glo first removes unused ATP, then detects ADP through luciferase.
Data set [4] has as its system K562. In words: Antiproliferative activity against human K562 cells assessed as inhibition of cell proliferation incubated for 48 hrs by MTT assay. It is filed as functional, cell-based. The settings on record: K562, 48 h. In short, it runs like this: as §1
For the next data set, the system named is HEK293. Description: Cytotoxicity against human HEK293 cells assessed as cell growth inhibition incubated for 48 hrs by MTT assay. The settings on record: hek293, 48 h. In kind it is cell-based. The essentials:
as §1

A further data set concerns EA.hy 926. Description: Cytotoxicity against human EA.hy926 cells assessed as cell growth inhibition incubated for 48 hrs by MTT assay. It is filed as cell-based. The settings on record: ea.hy 926, 48 h. In short, it runs like this: as §1
For data set [5], the system named is K562. In words: Induction of apoptosis in human K562 cells assessed as viable cells at 1 uM after 48 hrs by annexinV/FITC-propidium iodide staining based flow cytometry (reference value: 84.19 %). In kind it is functional. The following applies: read-out: Activity. On the technique in general: Flow cytometry measures light scatter and fluorescence of single cells or particles in a stream.

The test system of data set [6] is K562. Description: Induction of apoptosis in human K562 cells assessed as early apoptotic cells at 1 uM after 48 hrs by annexinV/FITC-propidium iodide staining based flow cytometry (reference value: 2.98 %). It is filed as functional.
In data set [7] the test system is K562. Description: Induction of apoptosis in human K562 cells assessed as late apoptotic cells at 1 uM after 48 hrs by annexinV/FITC-propidium iodide staining based flow cytometry (reference value: 12.60 %). It is filed as functional.
The subject of data set [8] is K562. In words: Induction of apoptosis in human K562 cells assessed as necrotic cells at 1 uM after 48 hrs by annexinV/FITC-propidium iodide staining based flow cytometry (reference value: 0.23 %). In kind it is functional.
Data set [9] deals with K562. Description: Induction of apoptosis in human K562 cells assessed as viable cells at 10 uM after 48 hrs by annexinV/FITC-propidium iodide staining based flow cytometry (reference value: 84.19 %). In kind it is functional. The settings on record: read-out: Activity.
Data set [10] deals with K562. Description: Induction of apoptosis in human K562 cells assessed as early apoptotic cells at 10 uM after 48 hrs by annexinV/FITC-propidium iodide staining based flow cytometry (reference value: 2.98 %). It is filed as functional.
Data set [11] relates to K562. Description: Induction of apoptosis in human K562 cells assessed as late apoptotic cells at 10 uM after 48 hrs by annexinV/FITC-propidium iodide staining based flow cytometry (reference value: 12.60 %). In kind it is functional.
Data set [12] has as its system K562. Description: Induction of apoptosis in human K562 cells assessed as necrotic cells at 10 uM after 48 hrs by annexinV/FITC-propidium iodide staining based flow cytometry (reference value: 0.23 %). It is filed as functional.
Data set [13] has as its system K562. In words: Induction of apoptosis in human K562 cells assessed as viable cells at 20 uM after 48 hrs by annexinV/FITC-propidium iodide staining based flow cytometry (reference value: 84.19 %). The settings on record: read-out: Activity. In kind it is functional.
In data set [14] the test system is K562. In words: Induction of apoptosis in human K562 cells assessed as early apoptotic cells at 20 uM after 48 hrs by annexinV/FITC-propidium iodide staining based flow cytometry (reference value: 2.98 %). In kind it is functional.
Data set [15] deals with K562. Description: Induction of apoptosis in human K562 cells assessed as late apoptotic cells at 20 uM after 48 hrs by annexinV/FITC-propidium iodide staining based flow cytometry (reference value: 12.60 %). It is filed as functional.
Data set [16] relates to K562. In words: Induction of apoptosis in human K562 cells assessed as necrotic cells at 20 uM after 48 hrs by annexinV/FITC-propidium iodide staining based flow cytometry (reference value: 0.23 %). In kind it is functional.
Data set [17] deals with T1, Bcr/Abl fusion protein (Homo sapiens) (UniProt P00519+P11274). Description: Inhibition of Bcr-Abl in human K562 cells assessed as decrease in tyrosine phosphorylation measured after 48 hrs by Western blot analysis. In kind it is cell-based. The settings on record: dose 1-15 µM. In short, it runs like this: (§2)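 Western blot. K562 cells treated 48 h with DMSO vehicle or compound at 1, 5, 10 or 15 µM. Lysates were normalized by BCA and equal protein run on SDS-PAGE, then transferred to PVDF and blocked in 5% milk/TBS-0.1% Tween-20. Probed overnight at 4 °C with p-Bcr-Abl and GAPDH antibodies, then with HRP secondaries for 2 h at room temperature. Read-out was p-Bcr-Abl/GAPDH ratio.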

In data set [18] the target is T1, Bcr/Abl fusion protein (Homo sapiens). Description: Inhibition of Bcr-Abl phosphorylation in human K562 cells at 10 uM measured after 48 hrs by Western blot analysis. It is filed as cell-based. The essentials: as §2
Data set [19] has as its system K-562R. In words: Antiproliferative activity against T315I mutant expressing human K-562R cells assessed as inhibition of cell proliferation at 100 uM incubated for 48 hrs by MTT assay relative to control. In kind it is functional. In short, it runs like this: as §1

The source made the active and inactive calls. The calls are words filed in the database; no cut-off is given here.

`Cc1ccc(C(=O)Nc2ccc(CN3CCN(C)CC3)c(C(F)(F)F)c2)cc1C#Cc1cnc2cccnn12` [PONATINIB]: the IC50 in the data set on K-562R [1] turned out to be 0.093 µM.
For the molecule `C[C@H](NC(=O)c1ccc(-c2ccc(NC(=O)C(C)(C)C)nc2)cc1)C(=O)Nc1ccc(Cl)c(C(F)(F)F)c1`, the IC50 worked out at 0.041 µM on Bcr/Abl fusion protein [2], 0.53 µM at Bcr/Abl fusion protein [3], 7.45 µM with K562 [4] and 9.1 µM with K-562R [1]. Besides, the Activity entry is “Non-Toxic” with HEK293; “Non-Toxic” with EA.hy 926; 3.39% with K562 [6]; 21.11% in the data set with K562 [7]; 0.98% in the data set on K562 [8]; 10.03% in the data set on K562 [10]. The Activity in the data set with K562 [11] came to 48.96%; in the data set with K562 [12], 4.57%; in the data set on K562 [14] it was 11.48%; in the data set on K562 [15], 50.94%; in the data set on K562 [16], 1.65%. Moreover, the viability at 1 µM with K562 [5] was 74.5%. The viability at 10 µM with K562 [9] amounted to 36.5%. Further, the viability at 20 µM with K562 [13] amounted to 35.9%. For the same molecule, in [17], the inhibition entry is “Dose-dependent effect”. Further, the inhibition result in [18] was “Active”.
For `CC(C)(C)C(=O)Nc1ccc(-c2ccc(C(=O)N[C@H]3CN[C@@H](C(=O)Nc4ccc(Cl)c(C(F)(F)F)c4)C3)cc2)cn1`, the IC50 at Bcr/Abl fusion protein [2] is 2.64 µM; on Bcr/Abl fusion protein [3], 50.3 µM; in the data set with K562 [4] it was 11.6 µM.
For the molecule `Nc1ccc(-c2cccc(C(=O)N[C@H]3CN[C@@H](C(=O)Nc4ccc(Cl)c(C(F)(F)F)c4)C3)c2)cn1`, the results for the half-inhibitory concentration (IC50) at Bcr/Abl fusion protein [2], at Bcr/Abl fusion protein [3] and in the data set with K562 [4] were 12 µM, 103 µM and 20 µM, respectively.
In the case of `Cc1ccc(NC(=O)c2ccc(CN3CCN(C)CC3)cc2)cc1Nc1nccc(-c2cccnc2)n1` [IMATINIB], in the data set with K-562R [19], the inhibition at 100 µM worked out at 45%.
As for `O=C(NC1CC1)c1cncc(-c2cccc(C(=O)N[C@H]3CN[C@@H](C(=O)Nc4ccc(Cl)c(C(F)(F)F)c4)C3)c2)c1`, the figures for the IC50 at Bcr/Abl fusion protein [2], at Bcr/Abl fusion protein [3] and with K562 [4] were 16 µM, 26.6 µM and 27.3 µM, respectively.
For `Nc1ccc(-c2ccc(C(=O)N[C@H]3CN[C@@H](C(=O)Nc4ccc(Cl)c(C(F)(F)F)c4)C3)cc2)cn1` the same measures were 9.18 µM, 14.1 µM and 9.13 µM.
Take `CC(=O)Nc1ccc(-c2cccc(C(=O)N[C@@H](C)C(=O)Nc3ccc(Cl)c(C(F)(F)F)c3)c2)cn1`: the concentration for half-maximal inhibition (IC50) on Bcr/Abl fusion protein [2] was 0.6 µM; on Bcr/Abl fusion protein [3], 38.6 µM; with K562 [4] it was 42.8 µM.
Regarding `CCN(CC)C(=O)c1cncc(-c2ccc(C(=O)N[C@H]3CN[C@@H](C(=O)Nc4ccc(Cl)c(C(F)(F)F)c4)C3)cc2)c1`, the values for the IC50 at Bcr/Abl fusion protein [2], on Bcr/Abl fusion protein [3] and in the data set with K562 [4] were 7.4 µM, 50.5 µM and 55.5 µM, respectively.
For `C[C@H](NC(=O)c1cccc(-c2cncc(C(=O)NC3CC3)c2)c1)C(=O)Nc1ccc(Cl)c(C(F)(F)F)c1`, the IC50 at Bcr/Abl fusion protein [2] was 1.46 µM; on Bcr/Abl fusion protein [3] it was 7.83 µM; in the data set with K562 [4], 15.1 µM.
For `CC(C)(C)C(=O)Nc1ccc(-c2cccc(C(=O)N[C@H]3CN[C@@H](C(=O)Nc4ccc(Cl)c(C(F)(F)F)c4)C3)c2)cn1` the same measures were 4.63 µM, 147 µM and 28 µM.
On to `CN(C)CCNC(=O)c1cncc(-c2ccc(C(=O)N[C@H]3CN[C@@H](C(=O)Nc4ccc(Cl)c(C(F)(F)F)c4)C3)cc2)c1`, for which the results for the IC50 at Bcr/Abl fusion protein [2], on Bcr/Abl fusion protein [3] and with K562 [4] were 4.23 µM, 22.1 µM and 4.56 µM, respectively.
With `CC(=O)Nc1ccc(-c2ccc(C(=O)N[C@@H](C)C(=O)Nc3ccc(Cl)c(C(F)(F)F)c3)cc2)cn1`, the results for the half-inhibitory concentration (IC50) at Bcr/Abl fusion protein [2], at Bcr/Abl fusion protein [3] and in the data set with K562 [4] were 0.2 µM, 22.4 µM and 107 µM, respectively.

The term IC50 denotes the concentration that inhibits the measured activity by half. Usually inhibition stands for the relative decrease from the control value, in per cent.
